Consider 18 compounds from ChEMBL document CHEMBL1153938, “Synthesis of hydroxypyrone- and hydroxythiopyrone-based matrix metalloproteinase inhibitors: developing a structure-activity relationship” (Bioorg Med Chem Lett, 2009).

In experiment [1] the target is T1, 72 kDa type IV collagenase (Homo sapiens, UniProt P08253). Nature of the experiment: Inhibition of human MMP2 catalytic domain at 50 uM after 1 hr by fluorescent substrate assay. The procedure, abridged:
(§1)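 Single-concentration screen: each inhibitor tested at 50 µM against recombinant human MMP catalytic domain (MMP-1, MMP-2 or MMP-3) in a fluorescent substrate assay, with activity reported as percent inhibition.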
Target sequence in this assay (P08253 110-660 limits assumed): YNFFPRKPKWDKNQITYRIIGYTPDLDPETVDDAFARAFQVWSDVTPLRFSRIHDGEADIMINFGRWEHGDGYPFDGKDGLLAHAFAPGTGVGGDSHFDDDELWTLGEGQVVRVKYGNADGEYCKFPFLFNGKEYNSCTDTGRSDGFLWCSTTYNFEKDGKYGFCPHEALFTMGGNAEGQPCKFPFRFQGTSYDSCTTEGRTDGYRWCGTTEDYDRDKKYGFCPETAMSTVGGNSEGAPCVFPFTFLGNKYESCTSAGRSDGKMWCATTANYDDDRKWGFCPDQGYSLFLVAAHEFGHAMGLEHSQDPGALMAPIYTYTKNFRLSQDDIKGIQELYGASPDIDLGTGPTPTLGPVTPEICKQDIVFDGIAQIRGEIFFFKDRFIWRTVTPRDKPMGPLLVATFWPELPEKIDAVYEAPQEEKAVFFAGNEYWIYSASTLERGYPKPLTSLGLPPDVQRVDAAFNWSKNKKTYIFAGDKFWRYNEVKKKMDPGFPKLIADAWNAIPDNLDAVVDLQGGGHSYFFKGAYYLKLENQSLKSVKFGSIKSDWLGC

Experiment [2] deals with T2, Stromelysin-1 (Homo sapiens, UniProt P08254). The experiment can be described thus: Inhibition of human MMP3 catalytic domain at 50 uM after 1 hr by fluorescent substrate assay. The essentials: as §1
The target in experiment [3] is T3, Interstitial collagenase (Homo sapiens) (UniProt P03956).
T3 sequence (whole entry): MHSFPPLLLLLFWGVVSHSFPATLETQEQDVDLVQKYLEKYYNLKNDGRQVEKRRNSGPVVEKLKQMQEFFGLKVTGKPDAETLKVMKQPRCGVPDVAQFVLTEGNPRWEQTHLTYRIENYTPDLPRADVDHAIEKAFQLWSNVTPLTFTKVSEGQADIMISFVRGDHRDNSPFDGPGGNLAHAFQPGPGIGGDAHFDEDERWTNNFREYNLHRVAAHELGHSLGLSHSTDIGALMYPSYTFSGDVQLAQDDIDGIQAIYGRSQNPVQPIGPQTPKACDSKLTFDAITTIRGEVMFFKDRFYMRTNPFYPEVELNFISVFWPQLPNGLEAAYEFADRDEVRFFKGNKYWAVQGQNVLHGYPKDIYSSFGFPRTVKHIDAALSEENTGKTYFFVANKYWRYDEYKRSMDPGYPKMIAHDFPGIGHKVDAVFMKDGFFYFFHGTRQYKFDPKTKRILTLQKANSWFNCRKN
The experiment can be described thus: Inhibition of human MMP1 catalytic domain at 50 uM after 1 hr by fluorescent substrate assay. The essentials:
as §1

Experiment [4] deals with T1, 72 kDa type IV collagenase. The experiment can be described thus: Inhibition of human MMP2 catalytic domain by fluorescent substrate assay. The procedure, abridged: (§2)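 IC50 against human MMP catalytic domain (MMP-1, MMP-2 or MMP-3) from a fluorescent substrate assay. It was determined only for inhibitors showing relatively strong inhibition in the 50 µM screen.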
Target sequence in this assay (P08253 whole entry, the tested form may be a part): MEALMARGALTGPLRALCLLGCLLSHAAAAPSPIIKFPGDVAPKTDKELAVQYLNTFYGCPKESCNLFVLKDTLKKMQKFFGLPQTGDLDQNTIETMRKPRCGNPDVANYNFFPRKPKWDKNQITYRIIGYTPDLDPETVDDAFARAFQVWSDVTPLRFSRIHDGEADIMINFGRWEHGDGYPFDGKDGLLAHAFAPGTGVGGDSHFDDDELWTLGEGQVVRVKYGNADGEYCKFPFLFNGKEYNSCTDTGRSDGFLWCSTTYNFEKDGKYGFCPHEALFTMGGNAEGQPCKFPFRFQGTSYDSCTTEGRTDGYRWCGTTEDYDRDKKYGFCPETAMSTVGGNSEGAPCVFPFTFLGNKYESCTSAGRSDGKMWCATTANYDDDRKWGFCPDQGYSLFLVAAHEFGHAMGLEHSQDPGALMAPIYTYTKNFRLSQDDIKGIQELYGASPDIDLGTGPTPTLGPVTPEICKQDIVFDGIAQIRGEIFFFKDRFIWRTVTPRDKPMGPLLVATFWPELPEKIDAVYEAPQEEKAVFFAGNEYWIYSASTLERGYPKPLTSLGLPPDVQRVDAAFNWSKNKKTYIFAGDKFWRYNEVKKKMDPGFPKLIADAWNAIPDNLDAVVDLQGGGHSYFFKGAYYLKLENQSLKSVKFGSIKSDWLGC
The target in experiment [5] is T2, Stromelysin-1. Nature of the experiment: Inhibition of human MMP3 catalytic domain by fluorescent substrate assay. The procedure, abridged:
as §2

Another experiment has as its target T4, Interstitial collagenase (Homo sapiens, UniProt P03956).
T4 sequence (P03956 whole entry): T3 sequence (whole entry)
Nature of the experiment: Inhibition of human MMP1 catalytic domain by fluorescent substrate assay. The essentials:
as §2

T2 sequence (P08254 whole entry, the tested form may be a part): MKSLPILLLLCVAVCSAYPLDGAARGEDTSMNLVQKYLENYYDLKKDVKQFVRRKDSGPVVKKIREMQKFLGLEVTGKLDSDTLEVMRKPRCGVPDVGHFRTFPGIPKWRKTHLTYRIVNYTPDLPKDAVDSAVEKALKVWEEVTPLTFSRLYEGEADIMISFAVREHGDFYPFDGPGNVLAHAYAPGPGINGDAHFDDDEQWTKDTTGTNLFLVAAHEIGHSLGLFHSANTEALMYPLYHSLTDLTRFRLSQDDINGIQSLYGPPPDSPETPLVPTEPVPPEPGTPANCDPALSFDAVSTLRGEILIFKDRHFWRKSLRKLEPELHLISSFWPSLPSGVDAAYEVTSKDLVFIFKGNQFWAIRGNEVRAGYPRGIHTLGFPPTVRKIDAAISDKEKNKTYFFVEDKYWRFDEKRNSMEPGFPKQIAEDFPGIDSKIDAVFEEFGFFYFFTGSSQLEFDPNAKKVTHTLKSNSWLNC

In the case of `Cc1occ(O)c(=S)c1C(=O)NCc1ccc(-c2ccccc2)cc1`, the inhibition – broadly, the drop in the measured response relative to a control, in per cent – in experiment [1] was 94%; on Stromelysin-1 [2], 45%; in experiment [3], 52%. In experiment [4], the 50% inhibitory concentration (IC50) (as a rule, the midpoint of a concentration-inhibition curve) worked out at 23 µM.
Consider `Cc1cc(=O)c(O)c(C(=O)NCc2ccc(O)cc2)o1`, for which the inhibition in experiment [1] is 25%; against Stromelysin-1 [2], 94%; in experiment [3], 66%. In addition, 3.7 µM corresponded to half-maximal inhibition against Stromelysin-1 [5] (IC50).
With `COc1ccc(CNC(=O)c2oc(C)cc(=O)c2O)cc1`, the results for the inhibition (in experiment [1]; at Stromelysin-1 [2]; in experiment [3]) were 26%, 93% and 29%, respectively.
In the same order, the values of `Cc1occ(O)c(=O)c1C(=O)NCc1ccc(O)cc1` are 24%, 32% and 17%.
The like results for `COc1ccc(CNC(=O)c2c(C)oc(CO)c(O)c2=O)cc1` were, in that order, 24%, 32% and 18%.
As for `COc1ccc(CNC(=O)c2cc(=S)c(O)co2)cc1`, the inhibition in experiment [1] was 85%; against Stromelysin-1 [2], 91%; in experiment [3] it was 31%. In addition, 13.9 µM corresponded to half-maximal inhibition at Stromelysin-1 [5] (IC50).
For the compound `Cc1cc(=O)c(O)c(CNCc2ccc(-c3ccccc3)cc2)o1`, the inhibition in experiment [1] was 63%; against Stromelysin-1 [2] it was 4%; in experiment [3] it was 6%. In experiment [4], this compound registered an IC50 of 37.7 µM.
For the compound `Cc1cc(=O)c(O)c(COCc2ccc(-c3ccccc3)cc2)o1`, the inhibition in experiment [1] was 15%; against Stromelysin-1 [2], 26%; in experiment [3], 21%.
As to `COc1ccc(CNC(=O)c2oc(C)cc(=S)c2O)cc1`, the results for the inhibition (in experiment [1]; against Stromelysin-1 [2]; in experiment [3]) were 94%, 97% and 70%, respectively. Moreover, the IC50 was 19 µM in experiment [4], 16.4 µM against Stromelysin-1 [5] and 30 µM at Interstitial collagenase.
In the case of `Cc1cc(=O)c(O)c(C(=O)NCc2ccc(-c3ccccc3)cc2)o1`, the IC50 at Interstitial collagenase is above 50 µM.
`CCOC(=O)c1c(C)oc(CNCc2ccc(-c3ccccc3)cc2)c(O)c1=O`: the inhibition in experiment [1] is 18%; at Stromelysin-1 [2], below 1%; in experiment [3] it was 13%.
Consider `Cc1occ(O)c(=O)c1C(=O)NCc1ccc(-c2ccccc2)cc1`, for which the inhibition in experiment [1] worked out at 21%; against Stromelysin-1 [2], 28%; in experiment [3], 15%.
In the same order, the values of `COc1ccc(CNC(=O)c2c(C)occ(O)c2=O)cc1` are 33%, 18% and 15%.
For the compound `O=C(NCc1ccc(-c2ccccc2)cc1)c1cc(=S)c(O)co1`, the inhibition in experiment [1] was 98%; on Stromelysin-1 [2], 91%; in experiment [3], 62%. In addition, the 50% inhibitory concentration (IC50) in experiment [4] was determined as 14.4 µM; against Stromelysin-1 [5], 13.3 µM; against Interstitial collagenase, 44 µM.
For the compound `O=C(NCc1ccc(-c2ccccc2)cc1)c1cc(=O)c(O)co1`, the inhibition in experiment [1] turned out to be 14%; against Stromelysin-1 [2] it was 44%; in experiment [3], 12%.
For the compound `COc1ccc(CNC(=O)c2c(C)occ(O)c2=S)cc1`, the values for the inhibition (in experiment [1]; against Stromelysin-1 [2]; in experiment [3]) were 69%, 36% and 49%, respectively. The same compound showed a concentration for half-maximal inhibition (IC50) in experiment [4] of 30 µM.
As to `COc1ccc(CNC(=O)c2cc(=O)c(O)co2)cc1`, the inhibition in experiment [1] was 11%; on Stromelysin-1 [2] it was 22%; in experiment [3] it was 16%.
As to `Cc1cc(=S)c(O)c(C(=O)NCc2ccc(-c3ccccc3)cc2)o1`, the IC50 against Stromelysin-1 [5] was 5.6 µM.
